SENP8 block-1: SENP8 protease inhibitors, primary screen, biochemical, luminescence. AID 2540, 2010. actives 1.2% (n = 330,000). Sentrin-specific protease 8 (Homo sapiens), Q96LD8. purified SENP8, Z-RLRGG-aminoluciferin cleavage. inhibition, % at 10 µM; in the data active = inhibition above about 50%
SENP1 inh: human SENP1 catalytic domain inhibitors, primary screen, biochemical, FRET, uHTS. Sentrin-specific protease 1 (Homo sapiens), Q9P0U3. recombinant SENP1 catalytic domain, CyPet-SUMO1-YPet FRET cleavage. inhibition, % at 10 µM. actives 0.21% (n = 360,000);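 active = inhibition at least 30% at 10 µM, raw YFP signal under a set limit, fluorescence ratio 0.5 to 1.5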;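 also: 0% = enzyme with DMSO and 100% = no enzyme wells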
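material = recombinant human SENP1 catalytic domain, His6-tagged | quantity = 20 pM enzyme | reagent = 25 nM SUMO1 FRET substrate | compound dosing = 10 µM single point, 0.5% DMSO | timing = 50 min enzyme reaction, room temperature, light-protected | detection = FRET, CFP and YFP emission | control set = no-enzyme low, enzyme-DMSO high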
HSP90 inh: HSP90 inhibitors, primary screen, cell lysate, luminescence; Heat shock protein HSP 90 (rabbit reticulocyte lysate; luciferase refolding); Rabbit reticulocyte lysate, luciferase refolding luminescence, 3 h; inhibition, % at 5.6 µM; actives 0.91% (n = 290,000);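 active = inhibition above the screen-wide mean plus 3 SD, computed separately per campaign, cut at about 16% in these data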;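 also: 0% = DMSO wells and 100% = 60 µM geldanamycin wells; inhibitors lower the luminescence because luciferase stays unfolded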
SENP7 inh: SENP7 protease inhibitors, primary screen, biochemical, luminescence, uHTS. recombinant SENP7, Z-RLRGG-aminoluciferin luminescence, 40 min. inhibition, % at 5 µM. actives 1.5% (n = 330,000). AID 434973, 2010;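 active = inhibition above about 50% at the single test dose, limit read from the data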;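 also: plate controls were DMSO with enzyme for no effect and no enzyme buffer wells for full effect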
SENP6 inh: SENP6 protease inhibitors, primary screen, biochemical, luminescence, uHTS; actives 1.8% (n = 330,000); inhibition, % at 10 µM; Sentrin-specific protease 6 (Homo sapiens), Q9GZR1; Recombinant SENP6 catalytic domain, aminoluciferin luminescence;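 active = inhibition above about 50% at the single tested dose, limit read from the data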;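 also: plate controls were DMSO wells with enzyme for no effect and DMSO wells lacking enzyme for full effect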
Target sequence (Q9GZR1 628-1112 limits assumed): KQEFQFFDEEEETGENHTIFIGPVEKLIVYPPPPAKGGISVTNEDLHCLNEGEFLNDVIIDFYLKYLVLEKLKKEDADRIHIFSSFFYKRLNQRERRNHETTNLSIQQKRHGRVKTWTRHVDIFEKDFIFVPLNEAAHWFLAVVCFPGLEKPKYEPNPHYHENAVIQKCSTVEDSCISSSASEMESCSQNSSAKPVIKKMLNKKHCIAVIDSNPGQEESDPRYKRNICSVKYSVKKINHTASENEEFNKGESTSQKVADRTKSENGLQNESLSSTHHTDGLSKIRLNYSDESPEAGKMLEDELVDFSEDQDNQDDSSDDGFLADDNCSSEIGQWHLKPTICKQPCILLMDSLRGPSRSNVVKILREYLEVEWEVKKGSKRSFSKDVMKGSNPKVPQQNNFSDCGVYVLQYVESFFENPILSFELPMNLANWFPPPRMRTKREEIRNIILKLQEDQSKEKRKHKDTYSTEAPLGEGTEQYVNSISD
SENP8 block-2: human SENP8 protease inhibitors, primary screen, biochemical, fluorescence, Nedd8 protein substrate, uHTS | Sentrin-specific protease 8 (Homo sapiens), Q96LD8 | recombinant SENP8 | inhibition, % at 20 µM | actives 0.64% (n = 360,000) | AID 602440, 2012; in the data active = inhibition mostly above about 40%, no sharp cut-off; inactive = mostly below about 27%
Active calls of the source: *; . = no result shown. Sampled rows, rich in hits. Any-hit rate of the full collection: about 2.9%.

SMILES	SENP8 block-1	SENP1 inh	HSP90 inh	SENP7 inh	SENP6 inh	SENP8 block-2
CC1CCN(c2nc3ccc(C(=O)N4CCN(Cc5ccc6c(c5)OCO6)CC4)cc3s2)CC1	1	-1	58*	-3	2	-1
O=C(N/N=C/c1ccc(O)c(O)c1)N/N=C/c1ccc(O)c(O)c1	0	1	0	8	-21	18
COc1cc(S(=O)(=O)Nc2ccc(C)cc2)ccc1N=Cc1c(C)[nH]n(-c2ccccc2)c1=O	-7	7	3	6	4	46*
O=[N+]([O-])c1ccccc1-c1ccc(C(=S)N2CCCCC2)o1	38	-26	10	11	52*	4
CCSc1nnc(N2C(=O)c3ccc(C(=O)c4ccc(C(=O)O)cc4)cc3C2=O)s1	7	3	-3	-6	5	6
O=C(Nc1cccc2cccnc12)c1ccc2c(c1)OCCO2	9	-3	1	32	49	-3
Nc1[nH]n2c(=O)cc(-c3ccccc3)nc2c1N=Nc1ccc(S(N)(=O)=O)cc1	5	6	0	8	17	60*
Nc1ccc2oc(-c3ccccn3)nc2c1	-5	3	1	2	-6	-69
Cc1ccc2[nH]c(O)c(N=Nc3ccccc3[N+](=O)[O-])c2c1	.	2	.	.	.	23
COc1ccc2cc(C(c3nnnn3C3CCCC3)N3CCOCC3)c3nnnn3c2c1 (stereo not given)	-1	0	-4	6	16	12
CC(C)=C(C#N)c1nc2ccccc2s1	-4	-10	1	10	-7	8
CCN(CCCNc1cc2c(c(N)c1S(=O)(=O)O)C(=O)c1ccccc1C2=O)c1ccccc1	.	0	.	.	.	57*
COc1cccc(/C=C2\CCc3ccccc3C2=O)c1	95*	3	8	94*	99*	32
Cc1cc2nc(-c3cccnc3SCC(=O)NC3CC3)[nH]c2cc1C	81*	.	0	90*	88*	.
COc1ccc(-n2ncc3c(N(C)C4CCCCC4)ncnc32)cc1	43	1	79*	47	48	-166
Cc1cccc(NC(=O)C(C)Sc2nc3nc(C)cc(C)n3n2)c1 (stereo not given)	2	-2	.	3	0	4
O=c1c(O)c(-c2cc(O)c(O)c(O)c2)oc2cc(O)cc(O)c12	4	84*	.	3	13	39*
O=C1O/C(=C/c2ccccc2)c2ccccc21	22	1	-6	27	59*	-29
CC(C)OC(=O)CSc1nnc(CNc2ccc(Cl)cc2)n1C	5	-1	2	8	0	10
O=C(Nc1nnc(-c2ccco2)s1)C1CC1	-1	1	-2	5	0	-40
Cc1ccc(NS(=O)(=O)c2ccc(Cl)c(C(=O)Nc3cccc(C(=O)O)c3)c2)cc1	-10	1	2	-7	-17	20
O=C(O)c1ccccc1NS(=O)(=O)c1ccc(N/N=C/c2cccc(O)c2O)c([N+](=O)[O-])c1	.	-4	.	.	.	39*
COc1ccc(/C=C/C(=O)OCC(=O)Nc2cc(C(F)(F)F)ccc2Cl)cc1	-1	2	1	9	5	-9
COC(=O)C1=C(CSc2nc3ccccc3s2)NC(=O)NC1c1ccc(F)cc1 (stereo not given)	-1	1	1	-11	1	11
CCN(CC)c1ccc(/C=C(/C#N)c2nc3ccccc3[nH]2)c(OC(C)C)c1	4	-30	16*	-3	8	-47
Cc1cccc(-c2cc3c(N=O)c4ccccc4c-3n[nH]2)c1	10	2	2	99*	96*	4
Cc1nc(N2CCN(C(=O)c3ccco3)CC2)[nH]c(=O)c1C	-5	0	1	0	4	13
O=C(Nc1nncs1)C1COc2ccccc2O1 (stereo not given)	-18	2	3	-10	-27	12
